Assay results from ChEMBL document CHEMBL1134643 (J Med Chem, 2001).
Calls of active or inactive are those of the source. No cut-off for these calls is given here.

How the values were obtained:
[1] = target: Nociceptin receptor (Mus musculus) (UniProt P35377); test: Maximum receptor binding in the electrically stimulated mouse vas deferens; format: functional, tissue-based
Procedure, shortened: (§1)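 Vas deferens from male Swiss mice (25-30 g) is held in Mg2+-free Krebs at 33 °C, gassed with 95% O2/5% CO2 at pH 7.4. Tissue is stimulated at 0.05 Hz with 1 ms supramaximal pulses under 0.3 g resting tension, and twitches are recorded isotonically.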

Nociceptin receptor [2] = target: Nociceptin receptor (Mus musculus, UniProt P35377); test: Inhibition of [3H]NC-NH2 binding to mouse forebrain membranes; set-up: species or system Membrane
Mus musculus [3] = species: Mus musculus; test: Agonist activity of compound in the electrically stimulated mouse vas deferens; Inactive; format: functional; procedure, shortened: as §1
Mus musculus [4] = species: Mus musculus; test: Antagonist activity of compound in the electrically stimulated mouse vas deferens; Inactive; format: functional
Procedure, shortened: (§2)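 Peptides without agonist effect in the mouse vas deferens (Mg2+-free Krebs, 33 °C, 0.05 Hz, 1 ms pulses) are tested up to 10 μM. Each is added 15 min before a cumulative concentration-response curve to NC(1-13)-NH2. pKB is calculated with the Gaddum-Schild equation, taking slope as unity, from the concentration-ratio of equieffective agonist concentrations.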

Mus musculus [5] = species: Mus musculus; test: Maximum receptor binding assay determined by using mouse forebrain membrane and [3H]NC-NH2; Inactive; format: functional
Procedure, shortened: (§3)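 Forebrains from male Swiss mice are homogenised in 50 mM Tris-HCl, 2 mM EDTA, 100 μM PMSF, pH 7.4. Membranes are preincubated 30 min at 37 °C and stored at -80 °C. Displacement uses 0.5 nM [3H]NC-NH2, 200 μg protein, and graded ligand concentrations up to 10 μM, for 120 min at 25 °C.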

Nociceptin receptor [6] = target: Nociceptin receptor (Homo sapiens, UniProt P41146); test: Inhibition of forskolin stimulated cAMP accumulation in CHO cells stably expressing the human OP4 receptor; format: functional, cell-based
Mus musculus [7] = species: Mus musculus; test: Maximum receptor binding assay determined by using mouse forebrain membrane and [3H]NC-NH2; format: functional; procedure, shortened: as §3
Mus musculus [8] = species: Mus musculus; test: receptor binding constant using mouse forebrain membranes and [3H]NC-NH2 as radioligand; format: functional, Membrane; procedure, shortened: as §3
Mus musculus [9] = species: Mus musculus; test: Maximum receptor binding using mouse forebrain membranes and [3H]NC-NH2; format: functional; conditions: Membrane; procedure, shortened: as §3
Mus musculus [10] = species: Mus musculus; test: Maximum receptor binding assay determined by using mouse forebrain membrane and [3H]NC-NH2 at 10 uM; format: functional
Mus musculus [11] = species: Mus musculus; test: Antagonist activity of compound in the electrically stimulated mouse vas deferens; format: functional; procedure, shortened: as §2

Chain of Nociceptin receptor (Mus musculus) (P35377 whole entry): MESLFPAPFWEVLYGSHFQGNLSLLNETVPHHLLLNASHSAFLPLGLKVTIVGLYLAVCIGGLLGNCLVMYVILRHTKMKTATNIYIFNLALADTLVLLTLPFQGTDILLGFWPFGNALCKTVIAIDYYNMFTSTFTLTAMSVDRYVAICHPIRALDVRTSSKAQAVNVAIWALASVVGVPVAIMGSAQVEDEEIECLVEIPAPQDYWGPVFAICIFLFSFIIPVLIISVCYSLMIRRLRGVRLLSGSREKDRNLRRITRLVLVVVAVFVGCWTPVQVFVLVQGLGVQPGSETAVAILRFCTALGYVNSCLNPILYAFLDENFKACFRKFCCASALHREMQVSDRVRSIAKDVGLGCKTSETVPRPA
Chain of Nociceptin receptor (Mus musculus, UniProt P35377) (P35377 whole entry): as above
Chain of Nociceptin receptor (Homo sapiens, UniProt P41146) (P41146 whole entry): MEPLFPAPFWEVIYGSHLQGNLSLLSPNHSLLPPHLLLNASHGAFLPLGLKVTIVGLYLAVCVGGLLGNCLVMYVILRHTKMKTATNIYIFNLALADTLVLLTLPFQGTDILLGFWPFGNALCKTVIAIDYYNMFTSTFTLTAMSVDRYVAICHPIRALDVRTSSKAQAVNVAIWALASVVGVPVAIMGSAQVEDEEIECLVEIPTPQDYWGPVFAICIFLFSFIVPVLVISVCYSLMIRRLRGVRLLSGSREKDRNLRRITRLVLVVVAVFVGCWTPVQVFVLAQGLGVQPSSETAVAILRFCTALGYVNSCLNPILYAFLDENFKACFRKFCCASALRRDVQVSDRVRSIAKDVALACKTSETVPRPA

SMILES	Emax [1]	Ki (Nociceptin receptor [2])	further results
C[C@H](NC(=O)CNC(=O)[C@@H](NC(=O)[C@H](Cc1ccc(F)cc1)NC(=O)CNC(=O)CNC(=O)[C@@H](N)Cc1ccccc1)[C@@H](C)O)C(=O)N[C@@H](CCCN=C(N)N)C(=O)N[C@@H](CCCCN)C(=O)N[C@@H](CO)C(=O)N[C@@H](C)C(=O)N[C@@H](CCCN=C(N)N)C(=O)N[C@@H](CCCCN)C(N)=O	-85%	0.398 nM	–
C[C@H](NC(=O)CNC(=O)[C@@H](NC(=O)[C@H](Cc1ccc(-c2ccccc2)cc1)NC(=O)CNC(=O)CNC(=O)[C@@H](N)Cc1ccccc1)[C@@H](C)O)C(=O)N[C@@H](CCCN=C(N)N)C(=O)N[C@@H](CCCCN)C(=O)N[C@@H](CO)C(=O)N[C@@H](C)C(=O)N[C@@H](CCCN=C(N)N)C(=O)N[C@@H](CCCCN)C(N)=O	–	–	Log EC50 (Mus musculus [3]): inactive; pKb (Mus musculus [4]): inactive; Emax (Mus musculus [5]): inactive
C[C@H](NC(=O)CNC(=O)[C@@H](NC(=O)[C@H](Cc1ccc(Cl)cc1)NC(=O)CNC(=O)CNC(=O)[C@@H](N)Cc1ccccc1)[C@@H](C)O)C(=O)N[C@@H](CCCN=C(N)N)C(=O)N[C@@H](CCCCN)C(=O)N[C@@H](CO)C(=O)N[C@@H](C)C(=O)N[C@@H](CCCN=C(N)N)C(=O)N[C@@H](CCCCN)C(N)=O	-82%	0.794 nM	–
CC(C)C[C@H](NC(=O)[C@H](CCCCN)NC(=O)[C@H](CCCN=C(N)N)NC(=O)[C@H](C)NC(=O)[C@H](CO)NC(=O)[C@H](CCCCN)NC(=O)[C@H](CCCN=C(N)N)NC(=O)[C@H](C)NC(=O)CNC(=O)[C@@H](NC(=O)[C@H](Cc1ccccc1)NC(=O)CNC(=O)CNC(=O)[C@@H](N)Cc1ccccc1)[C@@H](C)O)C(=O)N[C@@H](C)C(=O)N[C@@H](CC(N)=O)C(=O)N[C@@H](CCC(N)=O)C(=O)O	–	1.91 nM	–
C[C@H](NC(=O)CNC(=O)[C@@H](NC(=O)[C@H](Cc1ccc(I)cc1)NC(=O)CNC(=O)CNC(=O)[C@@H](N)Cc1ccccc1)[C@@H](C)O)C(=O)N[C@@H](CCCN=C(N)N)C(=O)N[C@@H](CCCCN)C(=O)N[C@@H](CO)C(=O)N[C@@H](C)C(=O)N[C@@H](CCCN=C(N)N)C(=O)N[C@@H](CCCCN)C(N)=O	-76%	17.4 nM	–
C[C@H](NC(=O)CNC(=O)[C@@H](NC(=O)[C@H](Cc1ccc(C(F)(F)F)cc1)NC(=O)CNC(=O)CNC(=O)[C@@H](N)Cc1ccccc1)[C@@H](C)O)C(=O)N[C@@H](CCCN=C(N)N)C(=O)N[C@@H](CCCCN)C(=O)N[C@@H](CO)C(=O)N[C@@H](C)C(=O)N[C@@H](CCCN=C(N)N)C(=O)N[C@@H](CCCCN)C(N)=O	-75%	1 nM	–
COc1ccc(C[C@H](NC(=O)CNC(=O)CNC(=O)[C@@H](N)Cc2ccccc2)C(=O)N[C@H](C(=O)NCC(=O)N[C@@H](C)C(=O)N[C@@H](CCCN=C(N)N)C(=O)N[C@@H](CCCCN)C(=O)N[C@@H](CO)C(=O)N[C@@H](C)C(=O)N[C@@H](CCCN=C(N)N)C(=O)N[C@@H](CCCCN)C(N)=O)[C@@H](C)O)cc1	-80%	89.1 nM	EC50 (Nociceptin receptor [6]): 63.1 nM
C[C@H](NC(=O)CNC(=O)[C@@H](NC(=O)[C@H](Cc1ccc(N)cc1)NC(=O)CNC(=O)CNC(=O)[C@@H](N)Cc1ccccc1)[C@@H](C)O)C(=O)N[C@@H](CCCN=C(N)N)C(=O)N[C@@H](CCCCN)C(=O)N[C@@H](CO)C(=O)N[C@@H](C)C(=O)N[C@@H](CCCN=C(N)N)C(=O)N[C@@H](CCCCN)C(N)=O	-23%	1780 nM	–
C[C@H](NC(=O)CNC(=O)[C@@H](NC(=O)[C@H](Cc1ccc(C#N)cc1)NC(=O)CNC(=O)CNC(=O)[C@@H](N)Cc1ccccc1)[C@@H](C)O)C(=O)N[C@@H](CCCN=C(N)N)C(=O)N[C@@H](CCCCN)C(=O)N[C@@H](CO)C(=O)N[C@@H](C)C(=O)N[C@@H](CCCN=C(N)N)C(=O)N[C@@H](CCCCN)C(N)=O	-84%	0.603 nM	–
C[C@H](NC(=O)CNC(=O)[C@@H](NC(=O)[C@H](Cc1ccccc1)NC(=O)CNC(=O)CNC(=O)[C@@H](N)Cc1ccccc1)[C@@H](C)O)C(=O)N[C@@H](CCCNC(=N)N)C(=O)N[C@@H](CCCCN)C(=O)N[C@@H](CO)C(=O)N[C@@H](C)C(=O)N[C@@H](CCCNC(=N)N)C(=O)N[C@@H](CCCCN)C(N)=O	–	–	Emax (Mus musculus [7]): -82%
C[C@H](NC(=O)CNC(=O)[C@@H](NC(=O)[C@H](Cc1ccc2ccccc2c1)NC(=O)CNC(=O)CNC(=O)[C@@H](N)Cc1ccccc1)[C@@H](C)O)C(=O)N[C@@H](CCCN=C(N)N)C(=O)N[C@@H](CCCCN)C(=O)N[C@@H](CO)C(=O)N[C@@H](C)C(=O)N[C@@H](CCCN=C(N)N)C(=O)N[C@@H](CCCCN)C(N)=O	–	–	Emax (Mus musculus [7]): -75%
Cc1ccc(C[C@H](NC(=O)CNC(=O)CNC(=O)[C@@H](N)Cc2ccccc2)C(=O)N[C@H](C(=O)NCC(=O)N[C@@H](C)C(=O)N[C@@H](CCCN=C(N)N)C(=O)N[C@@H](CCCCN)C(=O)N[C@@H](CO)C(=O)N[C@@H](C)C(=O)N[C@@H](CCCN=C(N)N)C(=O)N[C@@H](CCCCN)C(N)=O)[C@@H](C)O)cc1	-73%	–	Log Ki (Mus musculus [8]): -7.84
C[C@H](NC(=O)CNC(=O)[C@@H](NC(=O)[C@H](Cc1ccccc1F)NC(=O)CNC(=O)CNC(=O)[C@@H](N)Cc1ccccc1)[C@@H](C)O)C(=O)N[C@@H](CCCN=C(N)N)C(=O)N[C@@H](CCCCN)C(=O)N[C@@H](CO)C(=O)N[C@@H](C)C(=O)N[C@@H](CCCN=C(N)N)C(=O)N[C@@H](CCCCN)C(N)=O	-94%	3.63 nM	–
C[C@H](NC(=O)CNC(=O)[C@@H](NC(=O)[C@H](Cc1cccc2ccccc12)NC(=O)CNC(=O)CNC(=O)[C@@H](N)Cc1ccccc1)[C@@H](C)O)C(=O)N[C@@H](CCCN=C(N)N)C(=O)N[C@@H](CCCCN)C(=O)N[C@@H](CO)C(=O)N[C@@H](C)C(=O)N[C@@H](CCCN=C(N)N)C(=O)N[C@@H](CCCCN)C(N)=O	–	–	Emax (Mus musculus [9]): -80%
C[C@H](NC(=O)CNC(=O)[C@@H](NC(=O)[C@@H](NC(=O)CNC(=O)CNC(=O)[C@@H](N)Cc1ccccc1)[C@@H](C)c1ccccc1)[C@@H](C)O)C(=O)N[C@@H](CCCN=C(N)N)C(=O)N[C@@H](CCCCN)C(=O)N[C@@H](CO)C(=O)N[C@@H](C)C(=O)N[C@@H](CCCN=C(N)N)C(=O)N[C@@H](CCCCN)C(N)=O	–	–	Emax (Mus musculus [7]): -86%
C[C@H](NC(=O)CNC(=O)[C@@H](NC(=O)[C@H](Cc1ccc([N+](=O)[O-])cc1)NC(=O)CNC(=O)CNC(=O)[C@@H](N)Cc1ccccc1)[C@@H](C)O)C(=O)N[C@@H](CCCN=C(N)N)C(=O)N[C@@H](CCCCN)C(=O)N[C@@H](CO)C(=O)N[C@@H](C)C(=O)N[C@@H](CCCN=C(N)N)C(=O)N[C@@H](CCCCN)C(N)=O	-86%	0.302 nM	–
C[C@H](NC(=O)CNC(=O)[C@@H](NC(=O)[C@H](CC1CCCCC1)NC(=O)CNC(=O)CNC(=O)[C@@H](N)Cc1ccccc1)[C@@H](C)O)C(=O)N[C@@H](CCCN=C(N)N)C(=O)N[C@@H](CCCCN)C(=O)N[C@@H](CO)C(=O)N[C@@H](C)C(=O)N[C@@H](CCCN=C(N)N)C(=O)N[C@@H](CCCCN)C(N)=O	–	–	Emax (Mus musculus [10]): -34%
C[C@H](NC(=O)CNC(=O)[C@@H](NC(=O)[C@H](Cc1ccccc1)N(C)C(=O)CNC(=O)CNC(=O)[C@@H](N)Cc1ccccc1)[C@@H](C)O)C(=O)N[C@@H](CCCN=C(N)N)C(=O)N[C@@H](CCCCN)C(=O)N[C@@H](CO)C(=O)N[C@@H](C)C(=O)N[C@@H](CCCN=C(N)N)C(=O)N[C@@H](CCCCN)C(N)=O	–	–	Emax (Mus musculus [7]): -84%
C[C@H](NC(=O)CNC(=O)[C@@H](NC(=O)[C@H](Cc1cccc(F)c1)NC(=O)CNC(=O)CNC(=O)[C@@H](N)Cc1ccccc1)[C@@H](C)O)C(=O)N[C@@H](CCCN=C(N)N)C(=O)N[C@@H](CCCCN)C(=O)N[C@@H](CO)C(=O)N[C@@H](C)C(=O)N[C@@H](CCCN=C(N)N)C(=O)N[C@@H](CCCCN)C(N)=O	-90%	0.891 nM	–
C[C@H](NC(=O)CNC(=O)[C@@H](NC(=O)[C@H](Cc1ccc(O)cc1)NC(=O)CNC(=O)CNC(=O)[C@@H](N)Cc1ccccc1)[C@@H](C)O)C(=O)N[C@@H](CCCN=C(N)N)C(=O)N[C@@H](CCCCN)C(=O)N[C@@H](CO)C(=O)N[C@@H](C)C(=O)N[C@@H](CCCN=C(N)N)C(=O)N[C@@H](CCCCN)C(N)=O	–	501 nM	EC50 (Nociceptin receptor [6]): 135 nM; pKb (Mus musculus [11]): 5.47
C[C@H](NC(=O)CNC(=O)[C@@H](NC(=O)CN(Cc1ccccc1)C(=O)CNC(=O)CNC(=O)[C@@H](N)Cc1ccccc1)[C@@H](C)O)C(=O)N[C@@H](CCCN=C(N)N)C(=O)N[C@@H](CCCCN)C(=O)N[C@@H](CO)C(=O)N[C@@H](C)C(=O)N[C@@H](CCCN=C(N)N)C(=O)N[C@@H](CCCCN)C(N)=O	–	–	Emax (Mus musculus [10]): -16%
C[C@H](NC(=O)CNC(=O)[C@@H](NC(=O)[C@H](Cc1ccc(Br)cc1)NC(=O)CNC(=O)CNC(=O)[C@@H](N)Cc1ccccc1)[C@@H](C)O)C(=O)N[C@@H](CCCN=C(N)N)C(=O)N[C@@H](CCCCN)C(=O)N[C@@H](CO)C(=O)N[C@@H](C)C(=O)N[C@@H](CCCN=C(N)N)C(=O)N[C@@H](CCCCN)C(N)=O	-85%	1.82 nM	–
